Data set [1] concerns the target Human immunodeficiency virus type 1 reverse transcriptase (Human immunodeficiency virus 1, UniProt Q72547). As to the kind of experiment: Inhibition of HIV1 reverse transcriptase after 1 hr by colorimetric assay. The essentials:
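Purified recombinant wild-type RT with poly(rA)/oligo(dT)16 template-primer and serial inhibitor concentrations. Incubated 1 h at 37 °C. Incorporated biotin detected with streptavidin-alkaline phosphatase and PNPP (30 min, 37 °C), read colorimetrically.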

Data set [2] concerns Human immunodeficiency virus 1. Briefly: Antiviral activity against NNRTI-resistant Human immunodeficiency virus 1 A17 double mutant infected in human MT4 cells assessed decrease in p24 level after 7 days by ELISA. Type of data set: functional, organism-based. The note with it: Human immunodeficiency virus 1, A17, MT4, 168 h. The gist of the method:
(§1)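 MT4 cells (4×10^4/well) were infected with 200 TCID50 HIV-1 and held 2 h at 37 °C, then serially diluted compound was added. […] The K103N and Y181C viruses came from transfecting RT-mutant plasmids into 293T/17 cells.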
(In general: An ELISA detects its analyte on a solid surface through an enzyme-linked reagent.)

Data set [3] concerns Human immunodeficiency virus 1. As to the kind of experiment: Antiviral activity against NNRTI-resistant Human immunodeficiency virus 1 A17 double mutant infected in human TZM-bl cells assessed decrease in p24 level after 7 days by ELISA. Format: functional, organism-based. The note with it: Human immunodeficiency virus 1, A17, TZM-bl, 168 h.
Data set [4] relates to Human immunodeficiency virus 1. As to the kind of experiment: Antiviral activity against NNRTI-resistant Human immunodeficiency virus 1 harboring reverse transcriptase K103N mutation infected in human MT4 cells assessed decrease in p24 level after 7 days by ELISA. The settings on record: Human immunodeficiency virus 1, MT4, 168 h. Format: functional, organism-based. The gist of the method:
as §1

In data set [5] the test system is Human immunodeficiency virus 1. Briefly: Antiviral activity against Human immunodeficiency virus 1 SF33 infected in human TZM-bl cells assessed decrease in p24 level after 7 days by ELISA. Type of data set: functional, organism-based. The settings on record: Human immunodeficiency virus 1, SF33, TZM-bl, 168 h.
Data set [6] deals with Human immunodeficiency virus 1. As to the kind of experiment: Antiviral activity against NNRTI-resistant Human immunodeficiency virus 1 harboring reverse transcriptase Y181C mutation infected in human MT4 cells assessed decrease in p24 level after 7 days by ELISA. Type of data set: functional, organism-based. The settings on record: Human immunodeficiency virus 1, MT4, 168 h. The gist of the method: as §1

Data set [7] relates to Human immunodeficiency virus 1. As to the kind of experiment: Antiviral activity against NNRTI-resistant Human immunodeficiency virus 1 harboring reverse transcriptase K103N mutation infected in human TZM-bl cells assessed decrease in p24 level after 7 days by ELISA. Format: functional, organism-based. The note with it: Human immunodeficiency virus 1, TZM-bl, 168 h.
The nature of data set [8]: Selectivity index, ratio of CC50 for human TZM-bl cells to EC50 for Human immunodeficiency virus 1 A17 infected in human TZM-bl cells. Format: toxicity, cell-based. The settings on record: read-out: Ratio CC50/EC50.
Data set [9] can be described thus: Selectivity index, ratio of CC50 for human MT4 cells to EC50 for Human immunodeficiency virus 1 A17 infected in human MT4 cells. Type of data set: toxicity, cell-based. The note with it: read-out: Ratio CC50/EC50.
Data set [10] relates to Human immunodeficiency virus 1. Briefly: Antiviral activity against NNRTI-resistant Human immunodeficiency virus 1 harboring reverse transcriptase Y181C mutation infected in human TZM-bl cells assessed decrease in p24 level after 7 days by ELISA. Type of data set: functional, organism-based. The note with it: Human immunodeficiency virus 1, TZM-bl, 168 h.
Data set [11] can be described thus: Cytotoxicity against human TZM-bl cells. Type of data set: cell-based.
Data set [12] in a line: Selectivity index, ratio of CC50 for human TZM-bl cells to EC50 for Human immunodeficiency virus 1 SF33 infected in human TZM-bl cells. Format: toxicity, cell-based. The settings on record: read-out: Ratio CC50/EC50.
For data set [13], the system named is Human immunodeficiency virus 1. As to the kind of experiment: Antiviral activity against Human immunodeficiency virus 1 SF33 infected in human MT4 cells assessed decrease in p24 level after 7 days by ELISA. Format: functional, organism-based. The note with it: Human immunodeficiency virus 1, SF33, MT4, 168 h. The gist of the method:
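MT4 cells (4×10^4/well) infected with 200 TCID50 of HIV-1 for 2 h at 37 °C, then serial dilutions of compound added. After 7 days at 37 °C, p24 measured in a commercial ELISA.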

A short description of data set [14]: Cytotoxicity against human MT4 cells after 3 days by XTT assay. Type of data set: cell-based. The gist of the method: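 Graded compound concentrations added to MT4 cells (5×10^4/well) for 3 days at 37 °C. CCK-8 reagent then added for 4 h at 37 °C to develop the XTT formazan product, and absorbance read at 450 nm. CC50 derived from percent cytotoxicity.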
On the technique in general: Formazan colour is commonly taken as a measure of viable cells.

Data set [15] can be described thus: Selectivity index, ratio of CC50 for human MT4 cells to EC50 for Human immunodeficiency virus 1 SF33 infected in human MT4 cells. Format: toxicity, cell-based. The settings on record: read-out: Ratio CC50/EC50.

Structures are written as SMILES. pEC50, pIC50: −log10 of the molar value.

For orientation: pIC50 means the negative decadic logarithm of the IC50, by convention in mol/L. In data set [1], `CCOC(=O)c1c(OC2CCCC2)cc(Cc2ccccc2)[nH]c1=O` showed a pIC50 of under 4.00.
For the molecule `CCOC(=O)c1c(OC2CCCCC2)cc(Cc2ccccc2)[nH]c1=O`, the pIC50 in data set [1] was 4.09.
The molecule `CCOC(=O)c1c(OC2CCCCCC2)cc(Cc2ccccc2)[nH]c1=O` showed a pIC50 in data set [1] of under 4.00.
In general, pEC50 refers to −log10 of the EC50, conventionally taken in molar units. The low end stands for a large EC50, the high end for a small EC50. Usually CC50 stands for the concentration giving 50% cytotoxicity. Turning to `CC(C)c1c(Cc2ccccc2)n(COCc2ccccc2)c(=O)[nH]c1=O`, the pEC50 in data set [2] is under 5.00; in [3], under 5.00; in [4], 5.62; in data set [5], 7.66; in data set [6], under 5.00; in data set [7], under 5.00. This molecule also had a pEC50 in [10] of under 5.00. Also, the pIC50 in data set [1] is 7.06. Moreover, the selectivity ratio in [8] is under 6; in data set [9], under 8; in data set [12], 2990. The molecule also came in with a CC50 in [11] of 65.8 µM.
In data set [1], `CCOC(=O)c1c(OC2CCCCC2C)cc(Cc2ccccc2)[nH]c1=O` (mixture of isomers) showed a pIC50 of 5.28.
On the same count and under the same terms, the result for `CCOC(=O)c1c(OC2CCCCC2Cl)cc(Cc2ccccc2)[nH]c1=O` (mixture of isomers) reads under 4.00; that for `CCOC(=O)c1c(OC2CCCC(C)C2)cc(Cc2ccccc2)[nH]c1=O` (mixture of isomers), 4.70; that for `CCOC(=O)c1c(OC2CCC(C)CC2)cc(Cc2ccccc2)[nH]c1=O` (mixture of isomers), 4.48.
In turn, `CCOC(=O)c1c(OC2C(C)CCCC2C)cc(Cc2ccccc2)[nH]c1=O` (mixture of isomers) showed a pIC50 in data set [1] of 4.43.
On the same count and under the same terms, the result for `CCOC(=O)c1c(OC2CC(C)CC(C)C2)cc(Cc2ccccc2)[nH]c1=O` (mixture of isomers) reads 4.13.
Regarding `CCOC(=O)c1c(OC2CC(C)CC(C)(C)C2)cc(Cc2ccccc2)[nH]c1=O` (mixture of isomers), in [1], the pIC50 is under 4.00.
`CC1CCCCC1Oc1cc(Cc2ccccc2)[nH]c(=O)c1` (mixture of isomers) showed a pIC50 in [1] of 4.23.
Regarding `CC1CCCCC1Oc1cc(Cc2ccccc2)[nH]c(=O)c1Br` (mixture of isomers), the negative logarithm of the IC50 (pIC50) in data set [1] is 5.92.
Same read-out and setting: in the case of `CC1CCCCC1Oc1cc(Cc2ccccc2)[nH]c(=O)c1I` (mixture of isomers) it was 6.23.
Turning to `CC(C)c1c(OC2CCCCC2C)cc(Cc2ccccc2)[nH]c1=O` (mixture of isomers), in data set [1], the pIC50 was 6.39.
As for `CC(C)c1c(OC2CCCCC2C)cc(Cc2ccc(F)cc2)[nH]c1=O` (mixture of isomers), the pEC50 in [2] is under 5.00; in data set [3] it was under 5.00; in data set [5] it was 7.59; in data set [13] it was 7.64. In [14], this molecule yielded a CC50 at 72 h of 64.6 µM. In addition, in data set [1], the pIC50 was 6.89. In addition, the selectivity ratio in data set [8] is under 7; in data set [9], under 6; in data set [15] it was 2810; in data set [12], 2860. In data set [11], this molecule showed a CC50 of 74.5 µM.
As to `CC(C)c1c(OC2CCCCC2C)cc(Cc2ccc(Cl)cc2)[nH]c1=O` (mixture of isomers), the pEC50 in data set [2] was 4.98; in data set [3], under 5.00; in [5], 7.64; in data set [13], 8.00. Besides, the CC50 at 72 h in data set [14] came to 84 µM. In data set [1], this molecule had a pIC50 of 6.80. In addition, the selectivity ratio in data set [8] is under 10; in data set [9], 8; in [15], 8400; in [12] it was 4720. The molecule further showed a CC50 in data set [11] of 109 µM.
Turning to `COc1ccc(Cc2cc(OC3CCCCC3C)c(C(C)C)c(=O)[nH]2)cc1` (mixture of isomers), the pEC50 is 6.32 in data set [2], under 5.00 in [3], 8.30 in data set [5] and 8.22 in data set [13]. The cytotoxic concentration (CC50) at 72 h in [14] is 74.5 µM. The molecule also gave a negative-log IC50 (pIC50) in data set [1] of 7.48. Besides, the selectivity ratio in data set [8] was under 13; in data set [9], 155; in data set [15] it was 12400; in [12] it was 26500. Besides, the midpoint of cytotoxicity in data set [11], the CC50, lay at 132 µM.
In the case of `Cc1ccc(Cc2cc(OC3CCCCC3C)c(C(C)C)c(=O)[nH]2)cc1` (mixture of isomers), the pEC50 in data set [2] is under 5.00; in [3] it was under 5.00; in data set [5], 7.24; in [13] it was 8.22. The CC50 at 72 h in data set [14] stood at 112 µM. In data set [1], this molecule had a pIC50 of 7.23. Moreover, the selectivity ratio in data set [8] was under 9; in [9], under 11; in [15], 18700; in data set [12], 1740. The same molecule gave a half-maximal cytotoxic concentration (CC50) in [11] of 99 µM.
`CCOC(=O)c1c(OC2CCCCC2C)cc(CCc2ccccc2)[nH]c1=O` (mixture of isomers): the pIC50 in data set [1] was under 4.00.
As to `CC1CCCCC1Oc1cc(CCc2ccccc2)[nH]c(=O)c1Br` (mixture of isomers), the pEC50 in data set [2] is 5.36; in data set [3] it was under 5.00; in data set [5], 7.04; in data set [13] it was 8.52. This molecule also registered a CC50 at 72 h in data set [14] of 100 µM. The pIC50 in data set [1] is 6.19. Besides, the selectivity ratio in data set [8] is under 8; in data set [9] it was 23; in [15], 33400. In data set [11], the CC50 is 83.1 µM.
On to `CC1CCCCC1Oc1cc(CCc2ccccc2)[nH]c(=O)c1I` (mixture of isomers), for which the pEC50 is 6.55 in [2]; 6.01 in data set [3]; 7.77 in [4]; 7.28 in [5]; 6.77 in [6]; 7.00 in data set [7]. For the same molecule, the pEC50 in [13] is 7.77; in data set [10], 6.53. For the same molecule, the CC50 at 72 h in data set [14] was over 300 µM. Further, the pIC50 in data set [1] was 6.82. Also, the selectivity ratio in [8] was 307; in data set [9], over 1070; in [15], over 17600; in data set [12], over 5660. Besides, the CC50 in data set [11] is over 300 µM.
`CC(C)c1c(OC2CCCCC2C)cc(CCc2ccccc2)[nH]c1=O` (mixture of isomers): the negative-log EC50 (pEC50) is 5.56 in data set [2], 6.22 in data set [3], 7.44 in data set [5] and 8.15 in data set [13]. In data set [14], this molecule yielded a cytotoxic concentration (CC50) at 72 h of 201 µM. In data set [1], the pIC50 was 8.00. Further, the selectivity ratio in [8] amounted to 191; in [9], 73; in [15], 28800; in data set [12], 3180. The CC50 in data set [11] amounted to 114 µM.
On to `CC(C)c1c(O[C@H]2CCCC[C@H]2C)cc(CCc2ccccc2)[nH]c1=O` (racemic), for which the negative-log EC50 (pEC50) in [2] is under 5.00; in data set [3], under 5.00; in [5], 6.87; in data set [13], 7.17. Moreover, the CC50 at 72 h in data set [14] was 87.9 µM. Further, in data set [1], the negative logarithm of the IC50 (pIC50) was 5.88. The selectivity ratio in data set [8] was under 18; in [9], under 8; in data set [15], 1290; in [12] it was 1390. Besides, in [11], the CC50 was 189 µM.
As for `Cc1ccnc2c1NC(=O)c1cccnc1N2C1CC1` [NEVIRAPINE], the pEC50 is under 5.00 in data set [2]; under 5.00 in [3]; under 5.00 in data set [4]; 6.72 in data set [5]; under 5.00 in [6]; under 5.00 in [7]. For the same molecule, the pEC50 in data set [10] was under 5.00. In data set [11], this molecule had a CC50 of 204 µM.

Source of the values: ChEMBL document CHEMBL2331178, “Novel pyridinone derivatives as non-nucleoside reverse transcriptase inhibitors (NNRTIs) with high potency against NNRTI-resistant HIV-1 strains” (J Med Chem, 2013).
